Blank lines part the entries; values can stand above or below the molecule they belong to.
Tests used:
[1] = target: T1, Beta-3 adrenergic receptor (Homo sapiens, UniProt P13945); experiment: Agonist activity at human beta3 adrenergic receptor
Summary of the method: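 Human β3 receptor agonist EC50 given as the mean of at least two experiments.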
Target sequence in this assay (P13945 whole entry): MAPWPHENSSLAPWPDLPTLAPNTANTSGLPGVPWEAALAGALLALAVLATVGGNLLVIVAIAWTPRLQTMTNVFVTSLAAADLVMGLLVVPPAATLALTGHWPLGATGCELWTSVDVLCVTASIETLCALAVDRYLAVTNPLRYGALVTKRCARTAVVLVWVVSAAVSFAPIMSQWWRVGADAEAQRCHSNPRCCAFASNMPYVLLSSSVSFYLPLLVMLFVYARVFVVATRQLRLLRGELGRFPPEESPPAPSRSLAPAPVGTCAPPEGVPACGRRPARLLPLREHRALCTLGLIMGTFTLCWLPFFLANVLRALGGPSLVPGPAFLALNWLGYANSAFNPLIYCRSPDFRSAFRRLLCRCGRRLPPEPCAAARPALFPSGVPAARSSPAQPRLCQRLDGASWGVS

[2] = target: T1, Beta-3 adrenergic receptor; experiment: Agonist activity at human beta3 adrenergic receptor relative to R-(-)-isoproterenol
Target sequence in this assay (P13945 whole entry, looked up): as the sequence (P13945 whole entry) above

[3] = target: Beta-1 adrenergic receptor (Homo sapiens, UniProt P08588); experiment: Activity at human beta1 adrenergic receptor
Chain of Beta-1 adrenergic receptor (P08588 whole entry): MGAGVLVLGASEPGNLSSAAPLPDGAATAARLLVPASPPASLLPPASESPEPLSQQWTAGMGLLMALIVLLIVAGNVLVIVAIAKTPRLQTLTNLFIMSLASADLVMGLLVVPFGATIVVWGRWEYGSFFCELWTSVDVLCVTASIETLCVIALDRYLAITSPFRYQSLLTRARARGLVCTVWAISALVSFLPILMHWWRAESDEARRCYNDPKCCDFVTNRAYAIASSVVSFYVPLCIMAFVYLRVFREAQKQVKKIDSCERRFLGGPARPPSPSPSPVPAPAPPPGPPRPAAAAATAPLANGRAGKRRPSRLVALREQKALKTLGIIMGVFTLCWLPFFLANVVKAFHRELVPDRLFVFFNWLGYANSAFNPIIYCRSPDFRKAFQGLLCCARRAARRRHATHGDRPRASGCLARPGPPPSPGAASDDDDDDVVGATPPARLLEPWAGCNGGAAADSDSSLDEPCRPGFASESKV

[4] = target: Beta-2 adrenergic receptor (Homo sapiens, UniProt P07550); experiment: Activity at human beta2 adrenergic receptor
Chain of Beta-2 adrenergic receptor (P07550 whole entry): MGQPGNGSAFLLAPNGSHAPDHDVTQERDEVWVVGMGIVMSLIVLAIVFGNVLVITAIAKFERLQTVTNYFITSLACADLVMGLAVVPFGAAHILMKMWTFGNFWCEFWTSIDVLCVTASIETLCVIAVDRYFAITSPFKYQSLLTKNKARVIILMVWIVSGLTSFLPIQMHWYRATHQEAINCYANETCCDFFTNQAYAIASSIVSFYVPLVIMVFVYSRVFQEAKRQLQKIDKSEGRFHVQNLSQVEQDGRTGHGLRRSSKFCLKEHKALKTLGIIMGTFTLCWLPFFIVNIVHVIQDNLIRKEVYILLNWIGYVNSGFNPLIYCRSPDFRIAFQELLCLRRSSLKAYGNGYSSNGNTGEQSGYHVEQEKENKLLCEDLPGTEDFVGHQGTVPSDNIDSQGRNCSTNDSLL

[5] = target: Voltage-gated inwardly rectifying potassium channel KCNH2 (Homo sapiens, UniProt Q12809); experiment: Inhibition of human ERG
[6] = target: Sodium channel protein type 5 subunit alpha (Homo sapiens, UniProt Q14524); experiment: Inhibition of human Nav1.5 by electrophysiology method
Chain of Sodium channel protein type 5 subunit alpha (Q14524 whole entry): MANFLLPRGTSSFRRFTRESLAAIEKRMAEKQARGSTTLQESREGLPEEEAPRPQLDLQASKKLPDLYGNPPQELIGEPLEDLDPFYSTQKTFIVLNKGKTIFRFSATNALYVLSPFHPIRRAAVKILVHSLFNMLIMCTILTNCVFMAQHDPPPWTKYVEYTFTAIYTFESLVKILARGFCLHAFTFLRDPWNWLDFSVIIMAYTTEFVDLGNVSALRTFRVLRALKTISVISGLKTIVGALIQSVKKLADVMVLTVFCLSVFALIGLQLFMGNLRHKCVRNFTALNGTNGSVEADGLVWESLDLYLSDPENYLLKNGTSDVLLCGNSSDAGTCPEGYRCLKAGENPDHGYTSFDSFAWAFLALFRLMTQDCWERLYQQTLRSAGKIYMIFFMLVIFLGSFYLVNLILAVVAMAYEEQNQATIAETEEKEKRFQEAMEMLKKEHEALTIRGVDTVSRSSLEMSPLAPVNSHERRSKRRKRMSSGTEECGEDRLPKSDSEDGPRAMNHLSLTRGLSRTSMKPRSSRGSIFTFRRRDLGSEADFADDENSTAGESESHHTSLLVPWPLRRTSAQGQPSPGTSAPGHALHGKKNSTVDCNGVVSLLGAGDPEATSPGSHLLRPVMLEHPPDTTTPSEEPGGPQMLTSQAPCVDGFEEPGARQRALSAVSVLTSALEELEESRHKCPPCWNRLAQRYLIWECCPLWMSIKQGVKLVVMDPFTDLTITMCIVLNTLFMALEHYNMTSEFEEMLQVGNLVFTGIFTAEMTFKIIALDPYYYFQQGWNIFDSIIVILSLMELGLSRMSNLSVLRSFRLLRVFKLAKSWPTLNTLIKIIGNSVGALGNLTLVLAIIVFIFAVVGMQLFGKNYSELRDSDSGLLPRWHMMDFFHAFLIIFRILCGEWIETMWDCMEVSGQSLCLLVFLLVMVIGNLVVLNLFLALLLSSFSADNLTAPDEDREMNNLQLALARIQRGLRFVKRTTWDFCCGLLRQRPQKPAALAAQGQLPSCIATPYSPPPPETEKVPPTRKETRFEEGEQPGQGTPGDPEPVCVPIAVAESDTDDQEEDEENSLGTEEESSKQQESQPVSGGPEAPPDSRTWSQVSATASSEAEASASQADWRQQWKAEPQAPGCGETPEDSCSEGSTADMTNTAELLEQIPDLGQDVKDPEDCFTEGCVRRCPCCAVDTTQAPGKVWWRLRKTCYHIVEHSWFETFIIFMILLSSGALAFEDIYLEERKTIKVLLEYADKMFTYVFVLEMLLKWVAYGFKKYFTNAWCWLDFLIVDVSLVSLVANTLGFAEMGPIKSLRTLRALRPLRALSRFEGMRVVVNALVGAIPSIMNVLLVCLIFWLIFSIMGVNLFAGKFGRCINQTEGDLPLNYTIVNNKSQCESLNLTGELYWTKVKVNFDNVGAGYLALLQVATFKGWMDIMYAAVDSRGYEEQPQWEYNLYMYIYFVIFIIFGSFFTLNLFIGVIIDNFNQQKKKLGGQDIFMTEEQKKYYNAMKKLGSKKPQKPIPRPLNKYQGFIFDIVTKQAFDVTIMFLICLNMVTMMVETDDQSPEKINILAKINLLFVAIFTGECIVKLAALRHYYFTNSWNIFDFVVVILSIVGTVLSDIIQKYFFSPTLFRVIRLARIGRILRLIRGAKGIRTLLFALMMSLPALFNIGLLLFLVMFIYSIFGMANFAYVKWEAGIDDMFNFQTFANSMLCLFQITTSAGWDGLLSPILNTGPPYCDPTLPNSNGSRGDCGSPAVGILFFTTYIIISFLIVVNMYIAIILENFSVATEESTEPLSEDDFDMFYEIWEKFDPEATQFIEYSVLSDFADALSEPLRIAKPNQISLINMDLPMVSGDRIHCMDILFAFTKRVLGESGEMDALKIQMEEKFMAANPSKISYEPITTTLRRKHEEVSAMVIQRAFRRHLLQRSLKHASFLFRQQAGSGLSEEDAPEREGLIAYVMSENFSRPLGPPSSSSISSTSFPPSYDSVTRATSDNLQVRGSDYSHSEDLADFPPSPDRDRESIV

[7] = target: Sodium-dependent serotonin transporter (Homo sapiens, UniProt P31645); experiment: Inhibition of SERT (unknown origin)
Chain of Sodium-dependent serotonin transporter (P31645 whole entry): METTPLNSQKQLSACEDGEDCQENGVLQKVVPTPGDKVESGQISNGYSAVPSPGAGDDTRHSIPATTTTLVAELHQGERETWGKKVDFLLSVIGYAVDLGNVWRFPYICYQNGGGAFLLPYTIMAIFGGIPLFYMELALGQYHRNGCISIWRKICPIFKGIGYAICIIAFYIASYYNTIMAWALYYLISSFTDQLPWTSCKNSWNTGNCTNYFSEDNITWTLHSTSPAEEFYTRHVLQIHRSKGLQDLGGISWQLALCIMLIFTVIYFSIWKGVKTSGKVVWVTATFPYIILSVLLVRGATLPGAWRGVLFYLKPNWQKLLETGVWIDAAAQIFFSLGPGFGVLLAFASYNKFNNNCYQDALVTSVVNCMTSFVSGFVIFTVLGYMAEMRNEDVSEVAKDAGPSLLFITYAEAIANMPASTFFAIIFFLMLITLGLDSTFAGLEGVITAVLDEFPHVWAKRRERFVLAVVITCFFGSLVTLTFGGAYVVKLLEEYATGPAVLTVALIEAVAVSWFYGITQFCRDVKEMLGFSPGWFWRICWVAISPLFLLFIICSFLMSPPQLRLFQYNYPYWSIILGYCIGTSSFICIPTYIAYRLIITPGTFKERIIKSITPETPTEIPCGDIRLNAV

[8] = Induction of phospholipidosis in human HepG2 cells; type: cell-based; conditions: read-out: A50
[9] = target: Sodium-dependent noradrenaline transporter (Homo sapiens, UniProt P23975); experiment: Inhibition of NET (unknown origin) expressed in HEK293 cells assessed as reduction in norepinephrine reuptake; type: cell-based
Chain of Sodium-dependent noradrenaline transporter (P23975 whole entry): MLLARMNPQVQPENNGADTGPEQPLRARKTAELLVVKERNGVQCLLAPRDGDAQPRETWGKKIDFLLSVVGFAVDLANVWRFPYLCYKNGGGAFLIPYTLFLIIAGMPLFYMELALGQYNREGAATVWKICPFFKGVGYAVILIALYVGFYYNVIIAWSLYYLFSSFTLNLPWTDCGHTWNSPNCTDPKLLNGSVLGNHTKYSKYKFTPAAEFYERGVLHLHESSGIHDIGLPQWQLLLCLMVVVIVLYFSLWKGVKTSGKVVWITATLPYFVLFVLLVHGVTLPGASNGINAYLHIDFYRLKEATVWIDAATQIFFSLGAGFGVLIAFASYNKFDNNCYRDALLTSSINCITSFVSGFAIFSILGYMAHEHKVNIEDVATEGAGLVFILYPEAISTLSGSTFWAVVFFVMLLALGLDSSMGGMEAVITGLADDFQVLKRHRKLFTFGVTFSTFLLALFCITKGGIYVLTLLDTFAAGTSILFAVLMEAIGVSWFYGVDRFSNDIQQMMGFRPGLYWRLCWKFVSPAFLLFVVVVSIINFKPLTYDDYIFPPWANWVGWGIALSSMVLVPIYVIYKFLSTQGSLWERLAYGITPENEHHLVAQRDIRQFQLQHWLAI

[10] = Volume of distribution in rat at 1 mg/kg, iv or 2 mg/kg, po; type: ADME, organism-based; conditions: in vivo
[11] = Plasma clearance in rat at 1 mg/kg, iv or 2 mg/kg, po; type: ADME, organism-based
Rattus norvegicus [12] = experiment: Unbound clearance in rat at 1 mg/kg, iv or 2 mg/kg, po; type: ADME, organism-based; conditions: in vivo
[13] = Half life in rat at 1 mg/kg, iv or 2 mg/kg, po; type: ADME, organism-based; conditions: in vivo
Rattus norvegicus [14] = experiment: Total dose normalized AUC in rat 2 mg/kg, po; type: ADME, organism-based; conditions: in vivo
Rattus norvegicus [15] = experiment: Unbound dose normalized AUC in rat 2 mg/kg, po; type: ADME, organism-based; conditions: in vivo
[16] = Oral bioavailability in rat 2 mg/kg; type: ADME, organism-based; conditions: in vivo
[17] = Unbound fraction in rat at 1 mg/kg, iv or 2 mg/kg, po; type: ADME, organism-based; conditions: in vivo
[18] = Plasma clearance in dog at 0.5 mg/kg, iv or 2 mg/kg, po; type: ADME, organism-based, Canis lupus familiaris
[19] = Plasma clearance in rhesus monkey at 0.5 mg/kg, iv or 2 mg/kg, po; type: ADME, organism-based, Macaca mulatta
Canis familiaris [20] = experiment: Unbound clearance in dog at 0.5 mg/kg, iv or 2 mg/kg, po; type: ADME, organism-based, Canis lupus familiaris; conditions: in vivo
Rhesus monkey [21] = experiment: Unbound clearance in rhesus monkey at 0.5 mg/kg, iv or 2 mg/kg, po; type: ADME, organism-based, Macaca mulatta; conditions: in vivo
[22] = Volume of distribution in dog at 0.5 mg/kg, iv or 2 mg/kg, po; type: ADME, organism-based, Canis lupus familiaris; conditions: in vivo
[23] = Volume of distribution in rhesus monkey at 0.5 mg/kg, iv or 2 mg/kg, po; type: ADME, organism-based, Macaca mulatta; conditions: in vivo
[24] = Half life in dog at 0.5 mg/kg, iv or 2 mg/kg, po; type: ADME, organism-based, Canis lupus familiaris; conditions: in vivo
[25] = Half life in rhesus monkey at 0.5 mg/kg, iv or 2 mg/kg, po; type: ADME, organism-based, Macaca mulatta; conditions: in vivo
Canis familiaris [26] = experiment: Total dose normalized AUC in dog at 2 mg/kg, po; type: ADME, organism-based, Canis lupus familiaris; conditions: in vivo
Rhesus monkey [27] = experiment: Total dose normalized AUC in rhesus monkey at 2 mg/kg, po; type: ADME, organism-based, Macaca mulatta; conditions: in vivo
Canis familiaris [28] = experiment: Unbound dose normalized AUC in dog at 2 mg/kg, po; type: ADME, organism-based, Canis lupus familiaris; conditions: in vivo
Rhesus monkey [29] = experiment: Unbound dose normalized AUC in rhesus monkey at 2 mg/kg, po; type: ADME, organism-based, Macaca mulatta; conditions: in vivo
[30] = Oral bioavailability in dog at 2 mg/kg; type: ADME, organism-based, Canis lupus familiaris; conditions: in vivo
[31] = Oral bioavailability in rhesus monkey at 2 mg/kg; type: ADME, organism-based, Macaca mulatta; conditions: in vivo
[32] = Unbound fraction in dog at 0.5 mg/kg, iv or 2 mg/kg, po; type: ADME, organism-based, Canis lupus familiaris; conditions: in vivo
[33] = Unbound fraction in rhesus monkey at 0.5 mg/kg, iv or 2 mg/kg, po; type: ADME, organism-based, Macaca mulatta; conditions: in vivo
[34] = Stability in dog liver microsomes assessed as parent compound remaining after 45 mins; type: ADME, Canis lupus familiaris, microsome; conditions: read-out: Stability
[35] = Stability in rat liver microsomes assessed as parent compound remaining after 45 mins; type: ADME, microsome; conditions: read-out: Stability
[36] = Stability in human liver microsomes assessed as parent compound remaining after 45 mins; type: ADME, microsome; conditions: read-out: Stability
[37] = Stability in rhesus monkey liver microsomes assessed as parent compound remaining after 45 mins; type: ADME, Macaca mulatta, microsome; conditions: read-out: Stability
[38] = Stability in human hepatocytes assessed as parent compound remaining up to 60 mins; type: ADME, cell-based, Hepatocyte; conditions: read-out: Stability
[39] = Stability in dog hepatocytes assessed as parent compound remaining up to 60 mins; type: ADME, cell-based, Canis lupus familiaris, Hepatocyte; conditions: read-out: Stability
[40] = Stability in rat hepatocytes assessed as parent compound remaining up to 60 mins; type: ADME, cell-based, Hepatocyte; conditions: read-out: Stability
[41] = Stability in rhesus monkey hepatocytes assessed as parent compound remaining up to 60 mins; type: ADME, cell-based, Macaca mulatta, Hepatocyte; conditions: read-out: Stability
Rattus norvegicus [42] = experiment: In vivo agonist activity at beta3-AR in po dosed rat; type: functional, organism-based
Rattus norvegicus [43] = experiment: Effect on nor-epinephrine level in rat brain at 10 mg/kg, po by microdialysis method; type: ADME, organism-based; conditions: in vivo
Rattus norvegicus [44] = experiment: Induction of nor-epinephrine efflux in medial prefrontal cortex of rat at 100 mg/kg, po measured 1 hr post dose by microdialysis method relative to control; type: ADME, organism-based; conditions: in vivo
[45] = Plasma clearance in rat at 0.5 mg/kg, iv administered as cassette dose or 2 mg/kg, po; type: ADME, organism-based
[46] = Volume of distribution in rat at 0.5 mg/kg, iv administered as cassette dose or 2 mg/kg, po; type: ADME, organism-based; conditions: in vivo
[47] = Half life in rat at 0.5 mg/kg, iv administered as cassette dose or 2 mg/kg, po; type: ADME, organism-based; conditions: in vivo

Compound: Cc1noc(-c2cccc(CN3CCN(C(=O)c4ccc(C[C@@H]5CC[C@H]([C@H](O)c6ccccc6)N5)cc4)CC3)n2)n1
EC50 [1]: 0.00032 µM
Emax [2]: 99%
IC50 [3]: > 20 µM
IC50 [4]: > 20 µM
IC50 [5]: > 60 µM
IC50 [6]: > 30 µM
IC50 [7]: 8.79 µM
EC50 [9]: 0.251 µM
clearance [45]: 181 mL/min/kg
Vd [46]: 19 L/kg
half-life [47]: 1.8 h

Compound: CCn1nnc(CN2CCN(C(=O)c3ccc(C[C@@H]4CC[C@H]([C@H](O)c5ccccc5)N4)cc3)CC2)n1
EC50 [1]: 0.0051 µM
Emax [2]: 91%
IC50 [3]: > 20 µM
IC50 [4]: > 20 µM
IC50 [5]: > 60 µM
IC50 [6]: > 30 µM
IC50 [7]: > 10 µM
EC50 [9]: 1.52 µM

Compound: O=C(c1ccc(C[C@@H]2CC[C@H]([C@H](O)c3ccccc3)N2)cc1)N1CCN(Cc2ccccn2)CC1
Emax [2]: 87 to 88%
IC50 [3]: > 20 µM
IC50 [4]: > 20 µM
IC50 [6]: > 30 µM
IC50 [7]: > 10 µM
AC50 [8]: 54 µM
EC50 [9]: 0.339 µM
Vd [10]: 19 L/kg
clearance [11]: 71 mL/min/kg
CL free (Rattus norvegicus [12]): 148 mL/min/kg
half-life [13]: 2.6 h
AUC/dose (Rattus norvegicus [14]): 0.35 µM·h/mg/kg
fAUC/dose (Rattus norvegicus [15]): 0.17 µM·h/mg/kg
bioavailability [16]: 71%
fraction unbound [17]: 0.48
clearance [18]: 7.9 mL/min/kg
clearance [19]: 18 mL/min/kg
CL free (Canis familiaris [20]): 17 mL/min/kg
CL free (Rhesus monkey [21]): 43 mL/min/kg
Vd [22]: 6.4 L/kg
Vd [23]: 11 L/kg
half-life [24]: 12 h
half-life [25]: 5.8 h
AUC/dose (Canis familiaris [26]): 1.3 µM·h/mg/kg
AUC/dose (Rhesus monkey [27]): 0.34 µM·h/mg/kg
fAUC/dose (Canis familiaris [28]): 0.62 µM·h/mg/kg
fAUC/dose (Rhesus monkey [29]): 0.14 µM·h/mg/kg
bioavailability [30]: 27%
bioavailability [31]: 16%
fraction unbound [32]: 0.48
fraction unbound [33]: 0.42

More lines, main results first:

EC50 [1]: 0.0019 µM
Emax [2]: 98%
IC50 [3]: > 20 µM
IC50 [4]: > 20 µM
IC50 [7]: > 10 µM
EC50 [9]: 0.627 µM
Vd [10]: 17 L/kg
clearance [11]: 98 mL/min/kg
CL free (Rattus norvegicus [12]): 151 mL/min/kg
half-life [13]: 2.8 h
AUC/dose (Rattus norvegicus [14]): 0.14 µM·h/mg/kg
fAUC/dose (Rattus norvegicus [15]): 0.09 µM·h/mg/kg
bioavailability [16]: 46%
fraction unbound [17]: 0.65
clearance [18]: 22 mL/min/kg
clearance [19]: 19 mL/min/kg
CL free (Canis familiaris [20]): 35 mL/min/kg
CL free (Rhesus monkey [21]): 43 mL/min/kg
Vd [22]: 11 L/kg
Vd [23]: 5.8 L/kg
half-life [24]: 6.9 h
half-life [25]: 6.5 h
AUC/dose (Canis familiaris [26]): 1.9 µM·h/mg/kg
AUC/dose (Rhesus monkey [27]): 0.09 µM·h/mg/kg
fAUC/dose (Canis familiaris [28]): 1.2 µM·h/mg/kg
fAUC/dose (Rhesus monkey [29]): 0.04 µM·h/mg/kg
bioavailability [30]: 100%
bioavailability [31]: 5.4%
fraction unbound [32]: 0.63
fraction unbound [33]: 0.44
remaining at 0.75 h [34]: 85%
remaining at 0.75 h [35]: 71%
remaining at 0.75 h [36]: 42%
remaining at 0.75 h [37]: 19%
remaining at 1 h [38]: 92%
remaining at 1 h [39]: 100%
remaining at 1 h [40]: 73%
remaining at 1 h [41]: 50%
EC50 (Rattus norvegicus [42]): 4.5 µM
fold change (FC) (Rattus norvegicus [44]): 2
Compound: O=C(c1ccc(C[C@@H]2CC[C@H]([C@H](O)c3ccccc3)N2)cc1)N1CCN(Cc2nnn(CC(F)(F)F)n2)CC1
IC50 [5]: 29.9 µM
IC50 [6]: > 30 µM
AC50 [8]: 72 µM
Activity (Rattus norvegicus [43]): Non-Toxic

EC50 [1]: 0.0025 µM
Emax [2]: 109%
IC50 [3]: > 20 µM
IC50 [4]: > 20 µM
IC50 [7]: > 10 µM
EC50 [9]: 0.254 µM
Compound: Cc1nnc(-c2cccc(CN3CCN(C(=O)c4ccc(C[C@@H]5CC[C@H]([C@H](O)c6ccccc6)N5)cc4)CC3)n2)o1
IC50 [6]: > 30 µM
AC50 [8]: 68 µM
